Source: PubChem BioAssay
TAAR1 agonist = human TAAR1 agonism; CHO RD-HGA16 TAAR1, Fluo-8 calcium fluorescence; vehicle wells 0%, saturating PEA agonist 100%; hit rate 0.99% among 360,000; activation, % at 3 µM; AID 624467;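 active means activation above the mean activation of all test compounds in the run plus 3 SD, cut at about 38% in these data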
Target sequence (Q96RJ0 whole entry, looked up): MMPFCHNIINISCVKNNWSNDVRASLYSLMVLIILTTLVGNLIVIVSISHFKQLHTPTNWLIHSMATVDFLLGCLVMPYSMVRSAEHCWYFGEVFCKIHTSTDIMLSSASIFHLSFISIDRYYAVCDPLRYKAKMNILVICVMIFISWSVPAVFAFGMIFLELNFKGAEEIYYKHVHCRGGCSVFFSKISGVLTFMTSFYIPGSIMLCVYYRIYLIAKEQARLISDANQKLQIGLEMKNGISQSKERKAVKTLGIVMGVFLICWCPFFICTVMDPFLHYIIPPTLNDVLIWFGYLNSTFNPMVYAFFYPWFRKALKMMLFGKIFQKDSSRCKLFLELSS
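System: CHO RD-HGA16 cells carrying human TAAR1 plus Gα16; Incubation: 17-24 h seeding, 75 min 37 °C dye, 30 min RT; Measured by: Fluo-8 fluorescence, 5 s baseline then 140 s kinetic read; Control set: DMSO and PEA EC100; Replication: single well for each compound.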
GPR7 antagonist = human neuropeptides B/W receptor 1 antagonism; GPR7-expressing cells, fluorescence antagonist assay; inhibition, % at 4.4 µM; hit rate 1.1% among 290,000; in the data active means inhibition above about 16%, passing the limit was not always enough;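 further: cells stimulated with the agonist NPW; 0% = agonist with vehicle and 100% = vehicle without agonist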
CHO parental Ca = counter-screen for OX1R antagonists: effect in parental CHO cells; parental CHO-K1, ATP-induced calcium, Fluo-8 fluorescence; inhibition, % at 5.6 µM; hit rate 0.63% among 330,000; AID 463079;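 active means inhibition above that plate's mean sample inhibition plus 3 SD, cut at about 26% in these data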;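 further: 0% = ATP-challenged DMSO wells and 100% = DMSO wells without ATP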
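Assay system: parental CHO cells; Read-out basis: percent inhibition of ATP-evoked calcium rise, normalized to controls; Benchmarks: ATP and no-ATP DMSO wells; Compound dosing: single nominal dose of 5.6 µM per compound; Signal: Fluo-8 calcium dye fluorescence; Also added: ATP as calcium-mobilizing challenge; Repeats: singlicate.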
OX1R antag-1 = OX1R (human) antagonism. OX1R-expressing cells, FRET antagonist read-out. hit rate 1.8% among 330,000. AID 485270. inhibition, % at 6.6 µM; in the data active means inhibition mostly above about 38%, no sharp cut-off; inactive means mostly below about 40%;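 further: 0% = agonist challenge alone and 100% = reference antagonist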
Target sequence (O43613 whole entry, looked up): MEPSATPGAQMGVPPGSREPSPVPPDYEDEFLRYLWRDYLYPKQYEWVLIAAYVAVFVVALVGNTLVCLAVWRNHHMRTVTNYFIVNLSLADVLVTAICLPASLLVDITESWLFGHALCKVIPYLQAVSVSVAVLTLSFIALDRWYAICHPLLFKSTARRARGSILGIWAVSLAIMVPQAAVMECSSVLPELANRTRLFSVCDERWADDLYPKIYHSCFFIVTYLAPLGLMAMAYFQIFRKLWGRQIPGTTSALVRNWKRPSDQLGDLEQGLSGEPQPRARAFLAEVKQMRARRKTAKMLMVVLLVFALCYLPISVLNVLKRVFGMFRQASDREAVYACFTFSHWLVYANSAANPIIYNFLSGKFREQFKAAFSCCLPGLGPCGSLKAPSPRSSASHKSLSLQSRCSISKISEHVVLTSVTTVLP
OX1R antag-2 = antagonists of human orexin 1 receptor; inhibition, % at 5 µM; hit rate 0.43% among 330,000; AID 434989; O43613; CHO/OX1R cells, Fluo-8 calcium fluorescence, orexin A;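 active means inhibition above its plate's threshold, mean inhibition of all tested compounds on the plate plus 3 SD, cut at about 37% in these data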;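 further: 0% = orexin A challenge wells and 100% = SB-334867-A antagonist wells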
TAAR1 antagonist = human TAAR1 antagonism | CHO RD-HGA16 TAAR1, Fluo-8 calcium fluorescence, antagonist | Q96RJ0 | AID 624466 | hit rate 1.5% among 360,000 | inhibition, % at 3 µM;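 active means inhibition above a per-plate cutoff, the mean inhibition of test compounds on that plate plus 3 SD, cut at about 49% in these data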;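 further: 0% = DMSO plus EC80 beta-PEA response and 100% = DMSO alone without agonist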
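Test system – hTAAR1-expressing CHO RD-HGA16 cells, Gα16-coupled · Reagent – β-PEA at EC80 concentration, post-compound challenge · Compound dosing – 3 µM, single point · Timing – 140 s kinetic read after compound, 140 s after agonist · Detection – Fluo-8 intracellular calcium dye fluorescence, real-time kinetic reads · Control set – DMSO and EC80 PEA controls · Repeats – n of 1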
OX1R Ca confirm = confirmation of human orexin 1 receptor antagonists. inhibition, % at 5 µM. shares compounds with OX1R antag-2. hit rate 38% among 1,100. CHO/OX1R cells, orexin A calcium Fluo-8 fluorescence; in the data active means inhibition above about 29%;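 further: 0% = agonist challenge alone and 100% = reference antagonist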
CHO Ca counter = signal in parental CHO cells, OX1R antagonist counter-screen; parental CHO-K1, ATP-induced calcium, Fluo-8 fluorescence; hit rate 9.3% among 1,100; inhibition, % at 5.6 µM; shares compounds with OX1R antag-2;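 active means inhibition above a per-plate limit, the mean inhibition of that plate's test compounds plus 3 SD, cut at about 25% in these data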;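 further: 0% = ATP challenge with DMSO and 100% = DMSO without ATP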
OX1R HTRF confirm = confirmation of human orexin 1 receptor antagonists, HTRF format; shares compounds with OX1R antag-1; OX1R-expressing cells, HTRF antagonist assay; inhibition, % at 6.6 µM; hit rate 49% among 1,800; in the data active means inhibition above about 55%;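 further: CHO cells expressing OX1R stimulated with orexin A at about EC80; 0% = agonist challenge alone and 100% = reference antagonist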
CHO-K1 HTRF = counter-screen for OX1R antagonists: effect in parental CHO-K1 cells; shares compounds with OX1R antag-1; HTRF counterscreen; inhibition, % at 6.6 µM; hit rate 48% among 1,800; AID 493232; in the data active means inhibition above about 17%;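 further: 0% = agonist challenge with vehicle and 100% = vehicle alone without agonist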
* = called active by the depositor. A selection: hits, their analogues and other compounds. The true share with any hit is near 4.5%.

Screening Cc1cc(C)c2nc(NC(=O)CN3C(=O)NC4(CCCC4)C3=O)sc2c1 returned TAAR1 agonist 5, CHO parental Ca -12, OX1R antag-1 69*, OX1R antag-2 30, TAAR1 antagonist -4, OX1R Ca confirm 18, CHO Ca counter -3, OX1R HTRF confirm 52 and CHO-K1 HTRF 0.
Screening COc1cccc(COc2cc3ccccc3nc2C)c1 returned TAAR1 agonist 11, GPR7 antagonist 18, CHO parental Ca 15, OX1R antag-1 33, OX1R antag-2 5 and TAAR1 antagonist 21.
COc1ccc(NC(=O)c2cc3c(=O)n(C)c4ccccc4c3n2C)cc1Cl was read as TAAR1 agonist 0, GPR7 antagonist -13, CHO parental Ca -9, OX1R antag-1 4, OX1R antag-2 -31 and TAAR1 antagonist 2.
For CC(C)N(Cc1ccccc1)C(=O)COC(=O)C1CCN(S(=O)(=O)c2ccc3c(c2)OCCO3)CC1 the results were TAAR1 agonist 1, CHO parental Ca -20, OX1R antag-1 15, OX1R antag-2 -28 and TAAR1 antagonist -2.
CC(=O)Nc1cccc(-c2nc3ccccc3s2)c1 was read as TAAR1 agonist 3, GPR7 antagonist -6, CHO parental Ca -24, OX1R antag-1 76*, OX1R antag-2 26, TAAR1 antagonist 6, OX1R Ca confirm 6, CHO Ca counter -7, OX1R HTRF confirm 54 and CHO-K1 HTRF 1.
COc1ccc(-c2nc3ccccc3s2)cc1O was read as TAAR1 agonist 7, GPR7 antagonist -6, CHO parental Ca -5, OX1R antag-1 112*, OX1R antag-2 85*, TAAR1 antagonist 3, OX1R Ca confirm 37*, CHO Ca counter -2, OX1R HTRF confirm 98* and CHO-K1 HTRF -5.
For CCO[C@@H]1OC(C(=O)NC2CC2)=C[C@H](c2ccccc2)[C@H]1CCCO the results were TAAR1 agonist 10, GPR7 antagonist -19, CHO parental Ca 2, OX1R antag-1 32, OX1R antag-2 4 and TAAR1 antagonist 10.
Screening CC(NS(=O)(=O)c1cc2c3c(c1)CCC(=O)N3CCC2)c1ccccc1 (stereo not drawn) returned TAAR1 agonist 4, CHO parental Ca 6, OX1R antag-1 18, OX1R antag-2 -23 and TAAR1 antagonist -3.
For O=C(Nc1cccc(Cl)c1)c1ccc(F)c(S(=O)(=O)NCc2ccc3c(c2)OCO3)c1 the results were TAAR1 agonist 6, GPR7 antagonist 0, CHO parental Ca -6, OX1R antag-1 83*, OX1R antag-2 59*, TAAR1 antagonist 0, OX1R Ca confirm 48*, CHO Ca counter -1, OX1R HTRF confirm 76* and CHO-K1 HTRF -6.
For COc1ccc(-c2csc(NC(=O)CS(=O)(=O)c3ccc(F)cc3)n2)cc1OC the results were TAAR1 agonist 14, CHO parental Ca 14, OX1R antag-1 76*, OX1R antag-2 28, TAAR1 antagonist 15, OX1R Ca confirm 15, CHO Ca counter -2, OX1R HTRF confirm 25 and CHO-K1 HTRF 4.
COc1cc(/C=N/NC(=O)Nc2cccc3nsnc23)cc(OC)c1OC was read as TAAR1 agonist 6, GPR7 antagonist 3 and TAAR1 antagonist 10.
Screening COc1cn(-c2ccccc2)nc1C(=O)Nc1ccc(C)cc1Cl returned TAAR1 agonist -2, GPR7 antagonist -10, CHO parental Ca -18, OX1R antag-1 64, OX1R antag-2 28, TAAR1 antagonist 0, OX1R Ca confirm 17 and CHO Ca counter 12.
Screening O=C(Nc1ccc(Cl)cc1)NC1CCCC1Cc1ccco1 (stereo not drawn) returned GPR7 antagonist 8, CHO parental Ca -7, OX1R antag-1 23 and OX1R antag-2 1.
For CSc1ccccc1CNc1nc(NCC2CC2)nc2ccsc12 the results were TAAR1 agonist 17 and TAAR1 antagonist 38.
Nc1cccc(C#Cc2ccc3c(=O)c4ccccc4oc3c2)c1 was read as TAAR1 agonist 12, CHO parental Ca -33, OX1R antag-1 72*, OX1R antag-2 52*, TAAR1 antagonist 40, OX1R Ca confirm 12, CHO Ca counter 99*, OX1R HTRF confirm 49 and CHO-K1 HTRF 8.
For O=C(Nc1ccccc1Cl)Nc1ccccc1Cl the results were TAAR1 agonist -3, GPR7 antagonist -1, CHO parental Ca -9, OX1R antag-1 14, OX1R antag-2 -29 and TAAR1 antagonist -45.
Screening Cc1nn(Cc2ccc(Cl)cc2Cl)c(C)c1NC(=O)c1sc2ccccc2c1Cl returned TAAR1 agonist 4, GPR7 antagonist -11, CHO parental Ca 3, OX1R antag-1 15, OX1R antag-2 -20 and TAAR1 antagonist -7.
COc1ccc(CN2C(=O)c3cccnc3C2=O)cc1S(=O)(=O)N1CCCCC1C (stereo not drawn) was read as TAAR1 agonist 2, GPR7 antagonist -2, CHO parental Ca -22, OX1R antag-1 -3, OX1R antag-2 -19 and TAAR1 antagonist 15.
Screening Cc1c(C(=O)OC(C)C(=O)N(C)Cc2ccccc2)oc2ccccc12 (stereo not drawn) returned TAAR1 agonist 6, CHO parental Ca -19, OX1R antag-1 86*, OX1R antag-2 53*, TAAR1 antagonist 5, OX1R Ca confirm 53*, CHO Ca counter -10, OX1R HTRF confirm 88* and CHO-K1 HTRF 4.
COC(=O)c1ccccc1NC(=O)c1sc(=S)n(C)c1N was read as TAAR1 agonist 6, GPR7 antagonist -2, CHO parental Ca 18, OX1R antag-1 93*, OX1R antag-2 78*, TAAR1 antagonist 6, OX1R Ca confirm 97*, CHO Ca counter -11, OX1R HTRF confirm 94* and CHO-K1 HTRF 1.
`COc1ccc(/C=N/NC(=O)c2nnn(-c3nonc3N)c2CN(C)c2ccccc2)cc1` gave TAAR1 agonist 12, GPR7 antagonist 0, CHO parental Ca -5, OX1R antag-1 50*, OX1R antag-2 44*, TAAR1 antagonist -8, OX1R Ca confirm 31*, CHO Ca counter 3, OX1R HTRF confirm 83* and CHO-K1 HTRF 2.
Cc1ccccc1N1CCN(C2CCCN(C(=O)c3ccccn3)C2)CC1 (stereo not drawn) was read as TAAR1 agonist 2, GPR7 antagonist -5, CHO parental Ca -13, OX1R antag-1 19, OX1R antag-2 -5 and TAAR1 antagonist -22.
For CCCNC(=O)Cn1c(=O)/c(=C/c2ccc(-c3ccc([N+](=O)[O-])cc3)o2)s/c1=C\C(=O)C(C)(C)C the results were TAAR1 agonist 14 and TAAR1 antagonist 11.
